According to ChEMBL document CHEMBL3425415, “An antibacterial ortho-quinone diterpenoid and its derivatives from Caryopteris mongolica” (2015):
The source made the active and inactive calls. The rule behind the calls is not given here.

What was measured:
Type in all cases: functional
[1] = test system: Staphylococcus aureus; assay: Antibacterial activity against Staphylococcus aureus assessed as growth inhibition at 5 ug/disc after 24 hrs by disc diffusion method; settings: read-out: DIZ
In short: (§1)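 Disc diffusion: 100 µL of each bacterial culture (10^6 CFU/mL), grown 18 h in nutrient broth, spread onto meat peptone agar in Petri dishes. Compound-loaded discs applied. Plates incubated 24 h at 37 °C. Inhibition zone diameter measured in mm. Treatments replicated 3-5 times, reported as mean ± S.E.M.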

[2] = test system: Staphylococcus epidermidis; assay: Antibacterial activity against Staphylococcus epidermidis assessed as growth inhibition at 5 ug/disc after 24 hrs by disc diffusion method; settings: read-out: DIZ
In short: (§2)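 Disc diffusion: 100 µL inoculum (10^6 CFU/mL, grown 18 h in nutrient broth) spread on meat peptone agar plates; discs applied and incubated 24 h at 37 °C. Inhibition zone diameters measured in mm; 3-5 replicates, mean ± S.E.M.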

[3] = test system: Enterococcus faecalis; assay: Antibacterial activity against Enterococcus faecalis assessed as growth inhibition at 50 ug/disc after 24 hrs by disc diffusion method; settings: for zone of inhibition at 50 µg/disc: read-out: DIZ; in short: as §1
[4] = test system: Micrococcus luteus; assay: Antibacterial activity against Micrococcus luteus assessed as growth inhibition at 5 ug/disc after 24 hrs by disc diffusion method; settings: read-out: DIZ; in short: as §2
[5] = test system: Staphylococcus aureus; assay: Antibacterial activity against Staphylococcus aureus assessed as growth inhibition at 500 ug/disc after 24 hrs by disc diffusion method; settings: for zone of inhibition at 500 µg/disc: read-out: DIZ; in short: as §2
[6] = test system: Staphylococcus aureus; assay: Antibacterial activity against Staphylococcus aureus assessed as growth inhibition at 50 ug/disc after 24 hrs by disc diffusion method; settings: for zone of inhibition at 50 µg/disc: read-out: DIZ; in short: as §1
[7] = test system: Staphylococcus epidermidis; assay: Antibacterial activity against Staphylococcus epidermidis assessed as growth inhibition at 50 ug/disc after 24 hrs by disc diffusion method; settings: for zone of inhibition at 50 µg/disc: read-out: DIZ; in short: as §1
[8] = test system: Staphylococcus epidermidis; assay: Antibacterial activity against Staphylococcus epidermidis assessed as growth inhibition at 500 ug/disc after 24 hrs by disc diffusion method; settings: for zone of inhibition at 500 µg/disc: read-out: DIZ; in short: as §1
[9] = test system: Enterococcus faecalis; assay: Antibacterial activity against Enterococcus faecalis assessed as growth inhibition at 500 ug/disc after 24 hrs by disc diffusion method; settings: read-out: DIZ; in short: as §1
[10] = test system: Micrococcus luteus; assay: Antibacterial activity against Micrococcus luteus assessed as growth inhibition at 50 ug/disc after 24 hrs by disc diffusion method; settings: for zone of inhibition at 50 µg/disc: read-out: DIZ; in short: as §1
[11] = test system: Micrococcus luteus; assay: Antibacterial activity against Micrococcus luteus assessed as growth inhibition at 500 ug/disc after 24 hrs by disc diffusion method; in short: as §1
[12] = test system: Enterococcus faecalis; assay: Antibacterial activity against Enterococcus faecalis assessed as growth inhibition at 5 ug/disc after 24 hrs by disc diffusion method; settings: read-out: DIZ; in short: as §2
[13] = test system: Staphylococcus aureus; assay: Antibacterial activity against Staphylococcus aureus assessed as growth inhibition at 25 ug/disc after 24 hrs by disc diffusion method; settings: read-out: DIZ; in short: as §1
[14] = test system: Staphylococcus epidermidis; assay: Antibacterial activity against Staphylococcus epidermidis assessed as growth inhibition at 25 ug/disc after 24 hrs by disc diffusion method; settings: read-out: DIZ; in short: as §1
[15] = test system: Enterococcus faecalis; assay: Antibacterial activity against Enterococcus faecalis assessed as growth inhibition at 25 ug/disc after 24 hrs by disc diffusion method; settings: read-out: DIZ; in short: as §1
[16] = test system: Micrococcus luteus; assay: Antibacterial activity against Micrococcus luteus assessed as growth inhibition at 25 ug/disc after 24 hrs by disc diffusion method; settings: read-out: DIZ; in short: as §1

Structure (SMILES) | zone of inhibition at 5 µg/disc [2] [mm] | zone of inhibition at 50 µg/disc [3] [mm] | zone of inhibition at 5 µg/disc [4] [mm] | zone of inhibition at 500 µg/disc [5] [mm] | zone of inhibition at 50 µg/disc [6] [mm] | zone of inhibition at 50 µg/disc [7] [mm] | zone of inhibition at 500 µg/disc [9] [mm] | zone of inhibition at 50 µg/disc [10] [mm] | zone of inhibition at 5 µg/disc [12] [mm] | growth inhibition (GI) [6] | growth inhibition (GI) [7] | growth inhibition (GI) [3] | growth inhibition (GI) [10] | other results
NC[C@H]1O[C@H](O[C@H]2[C@H](O)[C@@H](O[C@H]3O[C@H](CO)[C@@H](O)[C@H](N)[C@H]3O)[C@H](N)C[C@@H]2N)[C@H](O)[C@@H](O)[C@@H]1O [KANAMYCIN] | 20.5 | 17.9 | 16 |  |  |  |  |  |  |  |  |  |  | zone of inhibition at 5 µg/disc [1]: 16.3 mm
CC(C)c1cc2c(c(O)c1O)[C@@]1(C)CCCC(C)(C)C1=C(O)C2=O [14-DEOXYCOLEON U] |  | 10.5 |  | 17.8 | 10.2 | 10.2 | 16.8 | 9 |  |  |  |  |  | zone of inhibition at 500 µg/disc [8]: 18.2 mm; zone of inhibition at 500 µg/disc ([11]; read-out: DIZ): 14.8 mm
CC(C)c1cc2c(c(O)c1O)[C@@]1(C)CCCC(C)(C)[C@@H]1[C@@H](O)C2=O [6-ALPHA-HYDROXYDEMETHYL-CRYPTOJAPONOL] | 21.2 | 13.8 | 17.7 | 22.5 | 11 | 11.5 |  | 9.1 | 20.2 |  |  |  |  | 
CC1=C(C)[C@@H]2CC(=O)C3=C(C(=O)OC(=O)[C@@]4(C[C@H]4C)[C@@H]3O)[C@@]2(C)CC1 |  |  |  |  |  |  |  |  |  | inactive | inactive | inactive | inactive | 
C[C@H]1C[C@]12C(=O)OC(=O)C1=C(C(=O)C[C@H]3C(C)(C)CCC[C@]13C)[C@H]2O |  |  |  |  |  |  | 9.6 |  |  | inactive | inactive | inactive | inactive | growth inhibition (GI) [5]: inactive; growth inhibition (GI) [8]: inactive; growth inhibition (GI) [11]: inactive
CC1=C(C)[C@@H]2CC(=O)C3=C(C(=O)C(=O)[C@]4(C[C@@H]4C)[C@@H]3O)[C@@]2(C)CC1 | 15.9 | 24 | 16.3 | 30.6 | 22.6 | 24.1 | 28.7 |  | 23.2 |  |  |  |  | zone of inhibition at 5 µg/disc [1]: 12.9 mm; zone of inhibition at 500 µg/disc [8]: 29.3 mm; zone of inhibition at 25 µg/disc [13]: 21.5 mm; zone of inhibition at 25 µg/disc [14]: 23.2 mm; zone of inhibition at 25 µg/disc [15]: 22 mm; zone of inhibition at 25 µg/disc [16]: 27.9 mm
CC(C)c1cc2c(c(O)c1O)[C@@]1(C)CCCC(C)(C)[C@@H]1CC2=O [DEMETHYLCRYPTOJAPONOL] | 16 | 11.3 | 13.5 | 15.8 | 11.8 | 13.7 |  | 9 | 15.2 |  |  |  |  | 
C[C@@H]1C[C@@]12C(=O)OC(=O)C1=C(C(=O)C[C@H]3C(C)(C)CCC[C@]13C)[C@H]2O |  |  |  |  |  |  |  |  |  | inactive | inactive | inactive | inactive | 
